From PubChem BioAssay
Scp1 inh: Scp-1 phosphatase inhibitors, primary screen, biochemical, colorimetric, uHTS. Recombinant Scp1, phosphopeptide, malachite green phosphate absorbance. AID 493091, 2011. inhibition, % at 20 µM. hit rate 0.88% among 340,000;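 active = inhibition above about 50% at 20 µM, limit read from the data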;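 note: plate controls were DMSO wells with enzyme for no effect and wells lacking enzyme for full effect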
Target sequence (Q9GZU7 76-261 limits assumed): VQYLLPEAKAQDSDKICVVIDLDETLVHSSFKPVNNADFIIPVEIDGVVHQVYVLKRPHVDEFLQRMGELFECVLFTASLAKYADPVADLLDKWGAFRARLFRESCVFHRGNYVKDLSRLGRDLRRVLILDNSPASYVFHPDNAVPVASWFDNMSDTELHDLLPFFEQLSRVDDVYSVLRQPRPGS
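Test system: SCP-1 phosphatase catalytic domain, residues 76-261 | Compound dosing: One concentration, 20 µM, with 1.0% DMSO | Schedule: 45 min room-temperature reaction, 5 min colour, 30 min stabiliser | Detection: Absorbance at 630 nm | Read-out basis: % inhibition of SCP-1 phosphate liberation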
STEP block: STEP phosphatase inhibitors, primary screen, biochemical, fluorescence intensity, uHTS; hit rate 0.25% among 360,000; recombinant STEP, OMFP fluorogenic substrate; inhibition, % at 20 µM; Tyrosine-protein phosphatase non-receptor type 5 (Homo sapiens), P54829;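 active = inhibition at 20 µM, scaled per plate between control wells, above about 37%, limit read from the data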;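 note: 0% = DMSO with enzyme and substrate and 100% = substrate only without enzyme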
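Also added – OMFP at 25 µM · Test system – STEP tyrosine phosphatase · Technique – FITC-channel fluorescence of OMFP product · Schedule – 20 min at room temperature, dark · Evaluation – control-normalized % inhibition with plate pattern correction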
SUMO HTRF inh: inhibitors of in vitro SUMOylation cascade, primary screen, biochemical, HTRF, uHTS; SUMO-conjugating enzyme UBC9 (Homo sapiens), P63279; inhibition, % at 35 µM; AID 2006, 2009; hit rate 0.36% among 290,000; HTRF SUMOylation assay, SAE1/SAE2 + UBC9; in the data active = inhibition above about 50%, passing the limit was not always enough
DNMT1 block: human DNMT1 methyltransferase inhibitors, primary screen, biochemical, molecular beacon, fluorescence, HinP1I cleavage, uHTS; DNA (cytosine-5)-methyltransferase 1 (Homo sapiens), P26358; inhibition (reported as % activation of signal), % at 10 µM; hit rate 0.83% among 360,000; AID 588458, 2011; in the data active = inhibition above about 50%
SUMO1 PPI mod: modulators of SUMO1 protein-protein interactions, primary screen, biochemical, uHTS; Small ubiquitin-related modifier 1 (Homo sapiens), P63165; SUMO1 binding to a labelled peptide, TR-FRET, 1 h; inhibition, % at 20 µM; hit rate 0.33% among 360,000; AID 602429, 2012; in the data active = inhibition above about 37%
Target sequence (P63165 whole entry, looked up): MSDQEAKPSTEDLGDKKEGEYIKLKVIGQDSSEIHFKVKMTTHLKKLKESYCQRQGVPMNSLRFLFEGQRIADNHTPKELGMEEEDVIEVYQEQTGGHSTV
LMPTP block: LMPTP phosphatase inhibitors, primary screen, biochemical, fluorescence intensity, uHTS | Low molecular weight phosphotyrosine protein phosphatase (Homo sapiens), P24666 | recombinant LMPTP-A, OMFP fluorogenic substrate | inhibition, % at 20 µM | hit rate 0.22% among 360,000 | AID 651560, 2012;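 active = compounds that cut the enzyme signal by at least half of the control window in the single-dose screen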;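 note: plate controls were DMSO wells with enzyme plus substrate for no effect and substrate without enzyme for full effect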
Target sequence (P24666 whole entry, looked up): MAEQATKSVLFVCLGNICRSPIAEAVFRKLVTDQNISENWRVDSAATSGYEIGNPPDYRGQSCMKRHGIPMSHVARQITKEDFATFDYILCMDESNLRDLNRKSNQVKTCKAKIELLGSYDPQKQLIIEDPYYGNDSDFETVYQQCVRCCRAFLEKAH
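Assay system: LMPTP-A enzyme. Input: 0.625 nM LMPTP-A final. Probe or stimulus: 400 µM OMFP. Compound dosing: single 20 µM dose. Schedule: 50 min dark incubation at room temperature. Detection: fluorescence intensity of OMFP turnover product. Read-out: percent inhibition versus substrate-only and uninhibited controls. Benchmarks: no-enzyme low control, uninhibited high control.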
DNMT1 inh conf: DNMT1 methyltransferase inhibitor retest, confirmation, biochemical, molecular beacon, fluorescence, single concentration. DNMT1 molecular beacon HinP1I cleavage. inhibition, % at 10 µM. hit rate 8% among 2,300. shares compounds with DNMT1 block;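 active = average inhibition of at least 30% in the single-concentration confirmation test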
Beacon interf: beacon fluorescence artifact counter-screen | shares compounds with DNMT1 block | DNMT1 molecular beacon spectral interference counterscreen, fluorescence 485/520 | activation (fluorescence interference), % at 10 µM | hit rate 1% among 2,300 | AID 602387;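 active = activation of at least 30% at 10 µM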;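 note: DNMT1 catalytic domain with a HinP1I cleavage step and a FAM/dabcyl DNA beacon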
Starred values were filed as active, the others as inactive; . = not tested or not shown. Sampled rows, rich in hits. Any-hit rate of the full collection: about 1.9%.

SMILES	Scp1 inh	STEP block	SUMO HTRF inh	DNMT1 block	SUMO1 PPI mod	LMPTP block	DNMT1 inh conf	Beacon interf
O=C(CCc1nc2ccccc2c(=O)[nH]1)Nc1nc(-c2cccs2)cs1	1	0	.	-2	0	1	.	.
Nc1nc(CN2CCN(C(=O)c3ccco3)CC2)nc(Nc2cccc(Cl)c2)n1	-5	-3	16	0	6	-1	.	.
COC(=O)c1cccc(COC(=O)c2ccc(CS(=O)(=O)c3ccc(C)cc3)cc2)c1	-11	2	-4	13	1	4	.	.
O=C(N/N=C/c1coc2ccccc2c1=O)c1cn(-c2ccccc2)nc1-c1ccc(F)cc1	-7	8	-16	59*	6	0	1	4
Cc1cc2cc(CNC(=O)Nc3ccc(Cl)c(Cl)c3)ccc2n1C	-8	3	-77	58*	-24	5	7	5
Cn1c(-c2ccc(F)cc2)cnc1SCC(=O)Nc1ccccc1	-6	2	-2	1	2	1	.	.
Cc1ccc(NCC(=O)N/N=C\c2cccc(O)c2)cc1	-3	-4	7	58*	1	0	0	4
CCOc1ccc(C(C)NC(=O)c2cccc(F)c2)cc1 (stereo not drawn)	3	-2	11	1	-2	-1	.	.
CC(=O)c1ccc(C(=O)Nc2sc3c(c2C(N)=O)CCN(Cc2ccccc2)C3)cc1	.	-13	-15	84*	-6	2	10	3
CCOc1ccc2nc(N3C(=O)/C(=C/c4ccc(Cl)cc4)NC3=S)sc2c1	55*	4	2	94*	79*	39	16	-2
CC(C)(C)OC(=O)NCc1ccc(NC(=O)c2nc[nH]c2C(=O)NCCCCNC(=O)c2[nH]cnc2C(=O)Nc2ccc(CNC(=O)OC(C)(C)C)cc2)cc1	-4	-6	.	61*	24	-3	0	1
O=C(C[C@H]1CC[C@@H](NC(=O)Cc2cccnc2)[C@@H](CO)O1)NCc1ccc2c(c1)OCO2	.	.	.	.	5	-1	.	.
N#Cc1c(SCC(=O)Nc2nccs2)nc2c(c1-c1ccco1)CCCC2	-2	7	27	60*	8	1	5	0
CCOc1cc(OCC)cc(C(=O)N2CCC[C@H]2C(=O)N2CCC[C@H]2C(=O)N[C@@H](C)c2ccccc2)c1	.	.	.	.	0	-2	.	.
CC(C)c1ccc(NC(=O)C(c2ccccc2)N2CCOCC2)cc1 (stereo not drawn)	-6	-1	21	71*	8	50*	2	4
O=C(c1ccccc1)C1OC1C(=O)c1ccccc1 (stereo not drawn)	-10	4	.	50*	9	3	9	10
Nc1nnc(CC(=O)N/N=C/c2ccc(-c3ccc(F)cc3)o2)s1	1	3	2	-3	-22	2	.	.
COc1cccc(-c2nc(CS(=O)(=O)CC(=O)NC3CCCCC3C)c(C)o2)c1 (stereo not drawn)	5	-1	20	-3	-5	0	.	.
N#Cc1c(NC(=O)CSc2nnc(-c3ccco3)n2-c2ccccc2)sc2c1CCC2	4	-1	22	67*	29	8	0	3
O=C(Nc1cccc(N2CCCC2)c1)c1cccs1	-8	1	-1	59*	7	17	3	5
CCOc1ccccc1C(=O)NCc1ccc2c(c1)OCO2	-7	1	6	1	0	1	.	.
O=C(N/N=C/c1ccc([N+](=O)[O-])o1)c1cc(-c2ccc(-c3ccccc3)cc2)nc2ccccc12	33	-1	62*	79*	2	2	0	2
CCOc1ccccc1NC(=O)Nc1ccc2c(c1)OCO2	-9	-2	3	1	5	1	.	.
O=C(Nc1ccc(N2CCOCC2)cc1N1CCOCC1)c1ccc(Br)cc1	4	0	-5	-4	6	-1	.	.
Cc1ccc(NC(=O)c2nc[nH]c2C(=O)NCCCNC(=O)c2[nH]cnc2C(=O)Nc2ccc(C)cc2)cc1	-2	-2	.	59*	2	0	8	0
SMILES	Scp1 inh	STEP block	SUMO HTRF inh	DNMT1 block	SUMO1 PPI mod	LMPTP block	DNMT1 inh conf	Beacon interf
O=C(Nc1nc2nccc(-c3ccccc3)n2n1)c1ccccc1	-1	1	13	3	29	1	.	.
O=C(N/N=C/c1cc(Br)c(Br)o1)C(O)c1ccccc1 (stereo not drawn)	35	4	23	77*	-1	5	3	2
N=c1c(S(=O)(=O)c2ccc(Br)cc2)cc2c(=O)n3ccccc3nc2n1Cc1ccco1	23	16	.	86*	12	40	5	0
C=CCn1c(CSc2ccccc2[N+](=O)[O-])n[nH]c1=S	17	6	42	70*	20	43	0	-3
COc1ccccc1C1C2=C(CC(C)(C)CC2=O)N(CC(=O)O)C2=C1C(=O)CC(C)(C)C2	-8	0	25	52*	-8	-1	7	9
COc1ccccc1CCNC(C)CCc1ccc(O)cc1 (stereo not drawn)	-5	-4	-2	68*	0	-1	11	3
COc1ccc(C(=O)Nc2ccc(N3CCN(C(=O)c4cccs4)CC3)cc2)cc1Br	-2	-1	-6	-7	6	2	.	.
CNc1cccc(-c2ccc(C(=O)N3CCOCC3)cc2)n1	.	-1	.	2	-8	0	.	.
CCN(CC)c1ccc2cc(-c3nnc(-c4ccccc4)o3)c(=O)oc2c1	-14	-109	27	102*	-15	-2	88*	134*
CC(Sc1nnc(N)s1)C(=O)NC1CCCCC1C (stereo not drawn)	9	2	.	1	1	-1	.	.
Cc1cccc(C)c1-n1nnnc1C(c1ccnc2ccccc12)N(Cc1ccccc1)Cc1ccccc1 (stereo not drawn)	.	.	.	.	-2	6	.	.
Cc1ccc(S(=O)(=O)NCc2ccc(C(=O)NCCc3ccc(S(N)(=O)=O)cc3)cc2)cc1	3	-1	17	1	2	1	.	.
CC(=O)c1ccc(Nc2nc(C(N)CC(C)C)cs2)cc1 (stereo not drawn)	.	-3	.	-6	-1	1	.	.
CCOc1ccc2ccccc2c1/C=N/NC(=O)CC1(C)OCCCO1	-10	2	-11	-1	-11	-1	.	.
